In data set [1] the test system is Mus musculus. The data set can be described thus: Anticonvulsant activity in CF1 albino mouse assessed as protection against subcutaneous pentylenetetrazole-induced seizures at 300 mg/kg, ip after 0.5 hrs. Also noted: dose 300 mg/kg. It is filed as functional, organism-based. A digest of the protocol: (§1)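 Male CF-1 mice in groups of eight were dosed i.p. at 30, 100 or 300 mg/kg in 0.5% methylcellulose/water. At 0.5 and 4 h, pentylenetetrazole 85 mg/kg (CD97 dose) was given s.c. This dose produces clonic seizures lasting at least 5 s. The minimum protective dose was recorded, with a top dose of 300 mg/kg.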

Data set [2] has as its system Mus musculus. The experiment in a line: Anticonvulsant activity in CF1 albino mouse assessed as protection against subcutaneous pentylenetetrazole-induced seizures at 300 mg/kg, ip after 4 hrs. It is filed as functional, organism-based. Also noted: dose 300 mg/kg. In a few lines:
as §1

Data set [3] deals with Mus musculus. The experiment in a line: Anticonvulsant activity in ip dosed CF1 albino mouse assessed as protection against maximal electroshock after 0.5 hrs. It is filed as functional. As to conditions: read-out: MED. In a few lines:
(§2)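 Male albino CF-1 mice in groups of eight received i.p. doses of 30, 100 and 300 mg/kg, suspended in 0.5% methylcellulose/water. Maximal electroshock seizures were tested at 0.5 and 4 h, with one additional 0.25 h reading at 100 mg/kg. The minimum dose giving protection was recorded. A dash means no activity at 300 mg/kg.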
A general note: In the maximal electroshock model the usual endpoint is tonic extension of the hind limbs.

The subject of data set [4] is Mus musculus. The experiment in a line: Neurotoxicity in ip dosed CF1 albino mouse assessed as minimum dose required to cause motor impairment after 0.5 hrs by rotarod test. Type of data set: toxicity, organism-based. As to conditions: in vivo. A digest of the protocol:
(§3)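 Acute neurotoxicity was scored on the minimal motor impairment rotorod test in male CF-1 mice. Animals in groups of eight were dosed i.p. at 30, 100 or 300 mg/kg in 0.5% methylcellulose/water and examined at 0.5 and 4 h. Untreated controls keep their balance on the rod for a prolonged time. The minimum dose causing impairment was recorded.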
(Falling from the rotarod earlier than controls is read as motor impairment.)

The subject of data set [5] is Mus musculus. The experiment in a line: Neurotoxicity in CF1 albino mouse assessed as unable to grasp rotarod at 300 mg/kg, ip after 4 hrs by rotarod test. Type of data set: toxicity, organism-based. Further details: dose 300 mg/kg, route intraperitoneal. As to conditions: in vivo. A digest of the protocol: as §3
Data set [6] has as its system Mus musculus. The experiment in a line: Anticonvulsant activity in ip dosed CF1 albino mouse assessed as protection against maximal electroshock after 4 hrs. The conditions noted are these: read-out: MED. It is filed as functional. A digest of the protocol: as §2
Data set [7] has as its system Rattus norvegicus. The experiment in a line: Anticonvulsant activity in Sprague-Dawley albino rat assessed as protection against maximal electroshock at 30 mg/kg, po after 0.25 hrs. It is filed as functional. A digest of the protocol: (§4)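 Male Sprague-Dawley rats in groups of four received 30 mg/kg p.o. as a suspension in 0.5% methylcellulose/water. Maximal electroshock seizure protection was scored at 0.25, 0.5, 1, 2 and 4 h and reported as rats protected/rats tested.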

Data set [8] deals with Rattus norvegicus. The experiment in a line: Anticonvulsant activity in Sprague-Dawley albino rat assessed as protection against maximal electroshock at 30 mg/kg, po after 0.5 hrs. Type of data set: functional. A digest of the protocol: as §4
Data set [9] concerns Rattus norvegicus. The data set can be described thus: Neurotoxicity in Sprague-Dawley albino rat assessed as motor impairment at 30 mg/kg, po by rotarod test. Type of data set: toxicity, organism-based. Also noted: dose 30 mg/kg, route oral. As to conditions: in vivo. A digest of the protocol:
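Male Sprague-Dawley rats in groups of four were given 30 mg/kg orally in 0.5% methylcellulose/water. Motor impairment was then assessed on the standardized minimal motor impairment rotorod test.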

Data set [10] has as its system Rattus norvegicus. The data set can be described thus: Anticonvulsant activity in Sprague-Dawley albino rat assessed as protection against maximal electroshock at 30 mg/kg, po after 2 hrs. Type of data set: functional. A digest of the protocol:
as §4

Data set [11] has as its system Mus musculus. The data set can be described thus: Anticonvulsant activity in ip dosed CF1 albino mouse assessed as protection against subcutaneous pentylenetetrazole-induced after 0.5 hrs. The conditions noted are these: read-out: MED. Type of data set: functional. A digest of the protocol:
as §1

In data set [12] the test system is Mus musculus. The experiment in a line: Anticonvulsant activity in ip dosed CF1 albino mouse assessed as protection against subcutaneous pentylenetetrazole-induced after 4 hrs. As to conditions: read-out: MED. Type of data set: functional. A digest of the protocol:
as §1

Data set [13] concerns Rattus norvegicus. The experiment in a line: Anticonvulsant activity in Sprague-Dawley albino rat assessed as protection against maximal electroshock at 30 mg/kg, po after 4 hrs. It is filed as functional. A digest of the protocol: as §4
Data set [14] has as its system Mus musculus. The experiment in a line: Neurotoxicity in ip dosed CF1 albino mouse assessed as minimum dose required to cause motor impairment after 4 hrs by rotarod test. It is filed as toxicity, organism-based. The conditions noted are these: in vivo. In a few lines: as §3
The test system of data set [15] is Rattus norvegicus. The experiment in a line: Anticonvulsant activity in Sprague-Dawley albino rat assessed as protection against maximal electroshock at 30 mg/kg, po after 1 hr. Type of data set: functional. A digest of the protocol:
as §4

Data set [16] relates to Rattus norvegicus. The data set can be described thus: Anticonvulsant activity in po dosed rat assessed as protection against maximal electroshock. Type of data set: functional.
Data set [17] deals with Mus musculus. The experiment in a line: Neurotoxicity in CF1 albino mouse assessed as motor impairment at 300 mg/kg, ip after 0.5 hrs by rotarod test. Type of data set: toxicity, organism-based. Further details: dose 300 mg/kg, route intraperitoneal. The conditions noted are these: in vivo. A digest of the protocol:
as §3

Data set [18] deals with Mus musculus. The experiment in a line: Neurotoxicity in CF1 albino mouse assessed as motor impairment at 300 mg/kg, ip after 4 hrs by rotarod test. It is filed as toxicity, organism-based. Also noted: dose 300 mg/kg, route intraperitoneal. As to conditions: in vivo. In a few lines:
as §3

The test system of data set [19] is Mus musculus. The experiment in a line: Anticonvulsant activity in CF1 albino mouse assessed as protection against maximal electroshock at 100 mg/kg, ip after 0.25 hrs. It is filed as functional, organism-based. Further details: dose 100 mg/kg. In a few lines: as §2
Data set [20] deals with Mus musculus. The data set can be described thus: Neurotoxicity in ip dosed CF1 albino mouse assessed as minimum dose required to cause tremors after 0.5 hrs by rotarod test. It is filed as toxicity, organism-based. As to conditions: in vivo.
In data set [21] the test system is Mus musculus. The data set can be described thus: Anticonvulsant activity in CF1 albino mouse assessed as protection against maximal electroshock at 300 mg/kg, ip after 4 hrs. It is filed as functional, organism-based. Further details: dose 300 mg/kg. In a few lines: as §2
For data set [22], the system named is Mus musculus. The experiment in a line: Anticonvulsant activity in CF1 albino mouse assessed as protection against maximal electroshock at 300 mg/kg, ip after 0.5 hrs. It is filed as functional, organism-based. Also noted: dose 300 mg/kg. In a few lines:
as §2

In data set [23] the test system is Mus musculus. The data set can be described thus: Neurotoxicity in CF1 albino mouse assessed as unable to grasp rotarod at 300 mg/kg, ip after 0.5 hrs by rotarod test. Type of data set: toxicity, organism-based. Further details: dose 300 mg/kg, route intraperitoneal. The conditions noted are these: in vivo. In a few lines:
as §3

Structures are written as SMILES. The source made the active and inactive calls. No cut-off for these calls is given here.

Broadly, the ED50 is the dose that gives a 50% effect, or the effect in half of the subjects.

For `O=C(CN1C(=O)C2C3C=CC(C3)C2C1=O)N1CCN(c2ccc(F)cc2)CC1` (stereo not drawn), the result in the data set on Mus musculus [1] and in the data set with Mus musculus [2] was inactive. Besides, the minimal effective dose in the data set with Mus musculus [3] and with Mus musculus [6] was 100 mg/kg in each case. For the same molecule, the MTC in the data set with Mus musculus [4] turned out to be 300 mg/kg. In addition, in the data set on Mus musculus [5], the Activity result is reported as “Toxic”.

For the molecule `O=C(CN1C(=O)c2ccccc2C1=O)N1CCN(c2ccc(F)cc2)CC1`, the Activity was 25% in the data set with Rattus norvegicus [7]; 50% with Rattus norvegicus [8]; “Non-toxic” in the data set with Rattus norvegicus [9]; 100% in the data set with Rattus norvegicus [10]; 100% in the data set on Rattus norvegicus [13]; 50% in the data set on Rattus norvegicus [15]. Also, the minimal effective dose in the data set with Mus musculus [3] came to 30 mg/kg; in the data set on Mus musculus [6], 100 mg/kg; in the data set with Mus musculus [11], 300 mg/kg; in the data set on Mus musculus [12], 300 mg/kg. Also, the MTC in the data set with Mus musculus [4] and in the data set with Mus musculus [14] was 300 mg/kg each time.

Turning to `Nc1ccc(N2C(=O)c3ccccc3C2=O)c(Cl)c1`, the ED50 in the data set with Rattus norvegicus [16] is 5.7 mg/kg.

As for `O=C(CN1C(=O)C2CCCCC2C1=O)N1CCN(c2ccc(F)cc2)CC1` (stereo not drawn), the Activity result is given as “Non-toxic” with Mus musculus [17]; 0% in the data set with Rattus norvegicus [7]; 50% in the data set with Rattus norvegicus [8]; “Non-toxic” with Mus musculus [18]; “Non-toxic” in the data set with Rattus norvegicus [9]; 0% with Rattus norvegicus [10]. The Activity with Rattus norvegicus [13] is listed as 0%; with Rattus norvegicus [15], 25%. In addition, the outcome in the data set on Mus musculus [1] and in the data set with Mus musculus [2] was inactive. Further, the minimal effective dose in the data set with Mus musculus [3] and with Mus musculus [6] was 300 mg/kg throughout. Further, the outcome in the data set on Mus musculus [19] was Active.

Take `O=C(CN1C(=O)C2CCCCC2C1=O)N1CCN(c2cccc(Cl)c2Cl)CC1` (stereo not drawn): the result in the data set with Mus musculus [1], in the data set with Mus musculus [2], with Mus musculus [21] and with Mus musculus [22] was inactive. The values for the Activity entry in the data set with Mus musculus [20] and in the data set with Mus musculus [18] were “Toxic” and “Non-toxic”, respectively.

Take `O=C1CC2(CCc3ccccc3C2)C(=O)N1CN1CCN(c2cccc(C(F)(F)F)c2)CC1` (stereo not drawn): the ED50 with Rattus norvegicus [16] is 9 mg/kg.

With `O=C(CN1C(=O)c2ccccc2C1=O)N1CCOCC1`, the Activity result in the data set with Mus musculus [23] and in the data set on Mus musculus [5] was “Toxic” in each case. Further, the result in the data set with Mus musculus [1] and in the data set on Mus musculus [2] was inactive. Besides, the minimal effective dose in the data set on Mus musculus [3] and in the data set on Mus musculus [6] was 100 mg/kg in each case.

Take `O=C1NC(=O)C(c2ccccc2)(c2ccccc2)N1` [PHENYTOIN]: the outcome in the data set with Mus musculus [1] and with Mus musculus [2] was inactive. The Activity in the data set with Rattus norvegicus [7] is listed as 25%; in the data set with Rattus norvegicus [8], 100%; in the data set with Rattus norvegicus [9] it was “Non-toxic”; in the data set with Rattus norvegicus [10] it was 75%; with Rattus norvegicus [13] it was 75%; in the data set with Rattus norvegicus [15], 75%. The minimal effective dose in the data set on Mus musculus [3] and in the data set on Mus musculus [6] was 30 mg/kg throughout. Besides, the MTC in the data set with Mus musculus [4] and in the data set on Mus musculus [14] was 100 mg/kg throughout.

In the case of `NC(=O)N1c2ccccc2C=Cc2ccccc21` [CARBAMAZEPINE], the minimal effective dose in the data set on Mus musculus [3] was 30 mg/kg; with Mus musculus [6], 100 mg/kg; with Mus musculus [11], 100 mg/kg; in the data set on Mus musculus [12], 300 mg/kg. The MTC in the data set with Mus musculus [4] stood at 100 mg/kg; in the data set on Mus musculus [14], 300 mg/kg.
